Test results from paper PMC3253552 (Biochemical and Biophysical Research Communications, 2011).
Bridge positions count the residues as written; N and C are the ends. Square brackets hold non-standard residues; d marks the D form. Peptide text beside a SMILES is read from it. R8 = C=CCCCCCC[C@@](C)(N)C(=O)O; S5 = C=CCCC[C@](C)(N)C(=O)O

Columns and labels:
[1] = CD spectroscopy of peptide helicity and thermostability; assay type: physicochemical; details: peptide 0.1 mg/mL in sodium phosphate buffer pH 7.4, 24°C
How it was run: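 Peptide at 0.1 mg/mL in sodium phosphate buffer, pH 7.4, in a quartz cuvette with 0.2 cm path length. Far-UV CD spectra were scanned from 185 to 240 nm at 24°C. Signal was normalised to mean residue ellipticity to estimate helical content. For thermostability, ellipticity was followed while temperature was raised from 10 to 90°C.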

chymotrypsin = test: Peptide proteolysis by chymotrypsin, loss of intact peptide by MALDI-TOF MS; assay type: in vitro ADME; details: pH 7
pepsin = test: Peptide proteolysis by pepsin, loss of intact peptide by MALDI-TOF MS; assay type: in vitro ADME; details: for susceptibility to proteolysis by pepsin (in words): pepsin 0.5 μg/ml, 10% acetic acid pH 2, peptide 500 μg/ml, 37°C, MALDI-TOF MS; for remaining at 24 h, 500 μg/ml: pepsin, pH 2
human ABCA1 = human ABCA1 (Homo sapiens, UniProt O95477); test: Cholesterol efflux from ABCA1 transfected BHK cells; assay type: cell-based; details: [3H] cholesterol, 18 h with peptide
Sequence of human ABCA1 (O95477 whole entry): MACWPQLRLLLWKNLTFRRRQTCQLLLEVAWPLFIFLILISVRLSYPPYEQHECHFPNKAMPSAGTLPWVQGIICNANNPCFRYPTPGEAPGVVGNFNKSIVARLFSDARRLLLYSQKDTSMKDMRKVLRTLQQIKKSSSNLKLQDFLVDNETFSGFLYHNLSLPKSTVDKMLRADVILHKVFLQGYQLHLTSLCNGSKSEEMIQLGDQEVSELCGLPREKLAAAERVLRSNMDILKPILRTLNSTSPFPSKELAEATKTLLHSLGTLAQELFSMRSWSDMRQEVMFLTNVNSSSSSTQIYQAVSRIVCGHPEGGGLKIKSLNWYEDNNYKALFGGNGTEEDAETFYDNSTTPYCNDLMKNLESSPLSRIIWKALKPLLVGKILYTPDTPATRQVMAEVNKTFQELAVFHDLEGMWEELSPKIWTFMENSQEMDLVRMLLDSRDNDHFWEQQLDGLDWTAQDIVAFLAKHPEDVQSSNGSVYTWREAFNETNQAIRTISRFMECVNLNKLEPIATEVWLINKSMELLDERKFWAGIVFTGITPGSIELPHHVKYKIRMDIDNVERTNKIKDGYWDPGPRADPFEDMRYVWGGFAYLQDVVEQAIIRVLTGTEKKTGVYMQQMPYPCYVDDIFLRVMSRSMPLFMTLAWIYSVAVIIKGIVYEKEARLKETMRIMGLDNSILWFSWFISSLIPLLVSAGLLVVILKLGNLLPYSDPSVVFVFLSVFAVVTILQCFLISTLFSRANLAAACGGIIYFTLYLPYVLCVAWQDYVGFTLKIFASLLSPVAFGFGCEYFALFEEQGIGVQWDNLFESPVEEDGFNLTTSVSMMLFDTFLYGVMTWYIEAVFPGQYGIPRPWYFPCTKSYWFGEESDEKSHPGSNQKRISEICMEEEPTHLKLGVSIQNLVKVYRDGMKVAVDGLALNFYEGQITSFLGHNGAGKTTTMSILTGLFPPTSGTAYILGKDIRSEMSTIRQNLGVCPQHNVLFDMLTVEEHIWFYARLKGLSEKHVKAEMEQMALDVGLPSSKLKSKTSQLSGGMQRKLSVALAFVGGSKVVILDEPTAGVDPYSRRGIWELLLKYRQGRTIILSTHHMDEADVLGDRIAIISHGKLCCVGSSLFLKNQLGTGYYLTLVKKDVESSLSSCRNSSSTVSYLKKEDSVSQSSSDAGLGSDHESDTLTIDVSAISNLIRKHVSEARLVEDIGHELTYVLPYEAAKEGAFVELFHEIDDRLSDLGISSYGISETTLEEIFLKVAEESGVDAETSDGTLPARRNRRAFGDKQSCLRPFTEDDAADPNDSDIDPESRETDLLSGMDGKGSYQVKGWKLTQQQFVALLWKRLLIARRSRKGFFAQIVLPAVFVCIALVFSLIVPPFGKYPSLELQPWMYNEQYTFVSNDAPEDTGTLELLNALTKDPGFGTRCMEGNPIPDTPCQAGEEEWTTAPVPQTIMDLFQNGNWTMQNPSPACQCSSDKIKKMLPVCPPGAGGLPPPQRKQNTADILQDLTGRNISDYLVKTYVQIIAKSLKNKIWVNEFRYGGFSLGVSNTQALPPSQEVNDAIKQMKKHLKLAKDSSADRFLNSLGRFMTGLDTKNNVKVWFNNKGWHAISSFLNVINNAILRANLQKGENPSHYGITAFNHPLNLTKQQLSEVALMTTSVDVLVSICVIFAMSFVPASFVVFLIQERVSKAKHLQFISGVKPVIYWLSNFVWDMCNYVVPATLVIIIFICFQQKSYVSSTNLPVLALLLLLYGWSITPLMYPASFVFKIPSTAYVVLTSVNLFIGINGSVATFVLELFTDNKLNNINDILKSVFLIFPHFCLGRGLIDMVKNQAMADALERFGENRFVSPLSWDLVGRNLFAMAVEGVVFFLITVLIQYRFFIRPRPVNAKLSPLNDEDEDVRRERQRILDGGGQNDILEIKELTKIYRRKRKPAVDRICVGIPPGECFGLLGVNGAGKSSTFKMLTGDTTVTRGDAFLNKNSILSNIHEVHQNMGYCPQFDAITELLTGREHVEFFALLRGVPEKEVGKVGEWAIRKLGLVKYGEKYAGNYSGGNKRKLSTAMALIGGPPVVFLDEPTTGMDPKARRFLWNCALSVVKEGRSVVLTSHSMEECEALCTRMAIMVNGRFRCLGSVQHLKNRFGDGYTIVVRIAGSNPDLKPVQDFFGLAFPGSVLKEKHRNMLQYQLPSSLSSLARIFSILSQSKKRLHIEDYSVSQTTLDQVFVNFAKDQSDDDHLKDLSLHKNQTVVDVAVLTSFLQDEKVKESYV

[2] = cited from earlier work

| helicity in aqueous buffer at 24°C [1] [%] | remaining at 24 h, 500 μg/ml (chymotrypsin) [%] | susceptibility to proteolysis by pepsin (in words) (pepsin) | remaining at 24 h, 500 μg/ml (pepsin) [%] | increase in cholesterol efflux by the ABCA1 transporter compared to A10 (human ABCA1) [fold] | Compound | helicity when associated with lipids ([2]; apoA-I associated with lipids) | helicity in the lipid-free state ([2]; lipid-free apoA-I) |
| --- | --- | --- | --- | --- | --- | --- | --- |
| 62 | 0.6 | resistant to proteolysis | 0.4 | > 10 | CC(=O)N[C@H](C(=O)N[C@@H](CC(C)C)C(=O)N[C@@H](CC(=O)O)C(=O)N[C@@H](CO)C(=O)N[C@@H](Cc1ccccc1)C(=O)N[C@@H](CCCCN)C(=O)N[C@H](C(=O)N[C@@H](CO)C(=O)N[C@@]1(C)CCCC=CCCC[C@@](C)(C(=O)N[C@@H](CCC(=O)O)C(=O)N[C@@H](CCC(=O)O)C(=O)N[C@@H](Cc2ccc(O)cc2)C(=O)N[C@H](C(=O)N[C@@H](CCCCN)C(=O)N[C@@H](CCCCN)C(=O)N[C@@H](CC(C)C)C(=O)N[C@@H](CC(N)=O)C(=O)N[C@H](C(=O)N[C@@H](CCC(N)=O)C(N)=O)[C@@H](C)O)[C@@H](C)O)NC(=O)[C@H](C)NC(=O)[C@H](CO)NC(=O)[C@H](CC(C)C)NC1=O)C(C)C)C(C)C [S1A10] (Ac-VLDSFKVS[S5]LSA[S5]EEYTKKLNTQ-NH2; staple 9-13) |  |  |
| 97 | 3.8 | resistant to proteolysis | 12.2 | > 10 | CC(=O)N[C@H](C(=O)N[C@@H](CC(C)C)C(=O)N[C@@H](CC(=O)O)C(=O)N[C@@H](CO)C(=O)N[C@@H](Cc1ccccc1)C(=O)N[C@@H](CCCCN)C(=O)N[C@H](C(=O)N[C@@H](CO)C(=O)N[C@]1(C)CCCCCCC=CCCC[C@@](C)(C(=O)N[C@H](C(=O)N[C@@H](CCCCN)C(=O)N[C@@H](CCCCN)C(=O)N[C@@H](CC(C)C)C(=O)N[C@@H](CC(N)=O)C(=O)N[C@H](C(=O)N[C@@H](CCC(N)=O)C(N)=O)[C@@H](C)O)[C@@H](C)O)NC(=O)[C@H](CCC(=O)O)NC(=O)[C@H](CCC(=O)O)NC(=O)[C@H](CC(C)C)NC(=O)[C@H](C)NC(=O)[C@H](CO)NC(=O)[C@H](CC(C)C)NC1=O)C(C)C)C(C)C [S2A10] (Ac-VLDSFKVS[R8]LSALEE[S5]TKKLNTQ-NH2; staple 9-16) |  |  |
|  |  |  |  |  | apoA-I: full length apolipoprotein, the main protein on High Density Lipoproteins | over 67% | about 48% |
